Test results from ChEMBL document CHEMBL1132961 (J Med Chem, 2000).

What was measured:
[1] = (§1) Concentration which elicits cytotoxicity in 50% of uninfected human lymphocyte derived CEM cells; type: cell-based, CCRF-CEM; settings: uninfected CCRF-CEM cells, read-out: TC50 (the source's name)
Summary of the method: (§2)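 Cytotoxicity measured in uninfected human lymphocyte-derived CEM cells by XTT protocol.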

[2] = target: Human immunodeficiency virus type 1 protease (Human immunodeficiency virus 1, UniProt Q72874); assay: Tested for binding affinity against protease
[3] = test system: Human immunodeficiency virus 1; assay: Effective concentration at which 50% of the HIV-IIIB-infected human lymphocyte-derived CEM cells protected from HIV-1 infection
CCRF-CEM = assay: as §1; type: cell-based; settings: ccrf-cem, read-out: TC50 (the source's name); summary of the method: as §2

Question: Which CC50 [1] does the source give for `Cc1cc(SC2=C(O)OC(CCc3ccccc3)(C(C)C)CC2=O)c(C(C)(C)C)cc1NS(=O)(=O)c1ccc(C(F)(F)F)cc1` (stereo not given) here?
Answer: 24 µM

Question: What about the Ki [2] of the same compound?
Answer: 0.027 µM

Question: What about the EC50 ([3]; Human immunodeficiency virus 1, CCRF-CEM) of the same compound?
Answer: 0.7 µM

Question: Which results are given for `Cc1cc(SC2=C(O)O[C@](CCc3ccc(O)cc3)(C(C)C)CC2=O)c(C(C)(C)C)cc1N` (stereo in doubt; 1R)?
Answer: CC50 (CCRF-CEM): 215 µM; EC50 ([3]; ccrf-cem): 91 µM
